From ChEMBL document CHEMBL1148020, “Synthesis and glycogen phosphorylase inhibitor activity of 2,3-dihydrobenzo[1,4]dioxin derivatives” (Bioorg Med Chem, 2007)

How the values were obtained:
Homo sapiens [1] = species on record: Homo sapiens; assay: Inhibition of glycogen phosphorylase at 625 uM
Homo sapiens [2] = species on record: Homo sapiens; assay: Inhibition of glycogen phosphorylase A at 625 uM
[3] = biological target: T1, Glycogen phosphorylase, liver form (Homo sapiens) (UniProt P06737); assay: Inhibition of liver glycogen phosphorylase B at 625 uM
T1 sequence (whole entry): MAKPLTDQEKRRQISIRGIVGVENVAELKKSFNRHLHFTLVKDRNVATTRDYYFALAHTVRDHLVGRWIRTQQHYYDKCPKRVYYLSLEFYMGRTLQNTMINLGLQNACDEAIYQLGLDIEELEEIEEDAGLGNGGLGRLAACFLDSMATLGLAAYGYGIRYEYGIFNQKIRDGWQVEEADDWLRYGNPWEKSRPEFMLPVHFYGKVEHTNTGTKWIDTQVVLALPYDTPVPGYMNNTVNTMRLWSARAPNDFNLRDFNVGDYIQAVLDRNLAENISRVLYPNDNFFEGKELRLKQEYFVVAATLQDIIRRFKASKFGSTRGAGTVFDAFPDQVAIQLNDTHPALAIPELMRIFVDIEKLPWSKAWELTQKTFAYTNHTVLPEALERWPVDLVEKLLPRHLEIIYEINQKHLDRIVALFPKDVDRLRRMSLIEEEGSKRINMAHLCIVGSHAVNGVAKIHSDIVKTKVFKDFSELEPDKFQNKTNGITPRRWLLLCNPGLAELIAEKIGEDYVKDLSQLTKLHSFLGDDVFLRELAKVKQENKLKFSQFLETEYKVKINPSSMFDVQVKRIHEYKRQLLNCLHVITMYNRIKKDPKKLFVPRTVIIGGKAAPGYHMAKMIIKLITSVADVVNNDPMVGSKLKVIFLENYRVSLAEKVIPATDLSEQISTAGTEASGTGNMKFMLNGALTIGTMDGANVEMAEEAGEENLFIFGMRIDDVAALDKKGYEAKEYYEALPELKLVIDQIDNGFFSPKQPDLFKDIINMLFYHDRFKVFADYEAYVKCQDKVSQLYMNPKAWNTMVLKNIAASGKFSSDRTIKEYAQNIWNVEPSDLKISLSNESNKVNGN

[4] = Inhibition of glycogen phosphorylase; set-up: species or system Homo sapiens
Method in brief: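 Activity measured in the glycogen-synthesis direction at 30 °C with 1% glycogen, with or without glucose-1-phosphate substrate. Buffer was 50 mM triethanolamine/HCl pH 6.8 with 100 mM KCl, 1 mM dithiothreitol and 1 mM EDTA. Muscle or liver phosphorylase a was run without AMP. Phosphorylase b was run with AMP: 1 mM for muscle, 2 mM for liver. Kinetic analysis followed the authors' earlier protocol.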

inhibition (Homo sapiens [1]) [%]	inhibition (Homo sapiens [2]) [%]	inhibition [3] [%]	IC50 [4] [mM]	SMILES
20	20	20	–	O=C1NC(=O)C(Cc2ccc(OCC3COc4ccccc4O3)cc2)S1 (configuration not stated)
–	–	–	7	O=C1NC(=O)C(Cc2ccc(OCC3COc4cc5c(cc4O3)OCO5)cc2)S1 (configuration not stated)
20	20	20	–	O=C1N=C(O)S/C1=C\c1ccc(OCC2COc3ccccc3O2)cc1 (configuration not stated)
